Assay results published in ChEMBL document CHEMBL1123624, “Prodrugs of L-cysteine as protective agents against acetaminophen-induced hepatotoxicity. 2-(Polyhydroxyalkyl)- and 2-(polyacetoxyalkyl)thiazolidine-4(R)-carboxylic acids” (1987).

Experiments:
Mus musculus [1] = species on record: Mus musculus; test: Number of mice with necrosis was measured for compound along with acetaminophen showing necrosis rating of 4+ was reported.; type: functional
Mus musculus [2] = species on record: Mus musculus; test: Number of mice with necrosis was measured for compound along with acetaminophen showing necrosis rating of 0 was reported.; type: functional
Mus musculus [3] = species on record: Mus musculus; test: Number of mice with necrosis was measured for compound along with acetaminophen showing necrosis rating of 1+ was reported.; type: functional
Mus musculus [4] = species on record: Mus musculus; test: Number of mice with necrosis was measured for compound along with acetaminophen showing necrosis rating of 2+ was reported.; type: functional
Mus musculus [5] = species on record: Mus musculus; test: Number of mice with necrosis was measured for compound along with acetaminophen showing necrosis rating of 3+ was reported.; type: functional
Mus musculus [6] = species on record: Mus musculus; test: No of mice protected out of 10 against acetaminophen-induced Hepatotoxicity after 48 h; type: functional
In short: (§1)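 Male Swiss-Webster mice (19–31 g) were fasted overnight with water available. They received acetaminophen 750 mg/kg (4.97 mmol/kg) ip and then, 30 min later, prodrug 2.45 mmol/kg ip. The prodrug was given in sterile water, sterile 0.1 N NaHCO3, or as a slurry in 2% CMC. Food was then restored, and animals were checked at 12, 24 and 48 h. Survivors were counted at 48 h.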

Mus musculus [7] = species on record: Mus musculus; test: Percentage survival of mice after 48 hr.; type: functional; design: concentration or dose not given beside the values; in short: as §1
Rattus norvegicus [8] = species on record: Rattus norvegicus; test: Inhibitory effect on GSH elevation elicited by compound in rat hepatocytes in the presence of buthionine sulfoximine (BSO) (0.2 mM); type: functional, Hepatocyte
In short: (§2)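 Primary rat hepatocytes pre-exposed to buthionine sulfoximine (0.20 mM) before 4 h incubation with prodrug (1.0 mM). Total GSH (GSH + GSSG) after PBS rinse and 5% sulfosalicylic acid deproteinization, by modified DTNB–glutathione reductase recycling (ΔOD 412 nm/min). Reported as nmol/10^6 cells ± SE and relative to untreated controls.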

Rattus norvegicus [9] = species on record: Rattus norvegicus; test: GSH level related to controls; type: functional
In short: (§3)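 Primary rat hepatocyte cultures exposed to prodrug for 4 h; medium aspirated, cells rinsed with cold PBS, deproteinized with 5% sulfosalicylic acid. Total GSH (GSH + GSSG) measured by modified DTNB–glutathione reductase recycling, from cycling rate (ΔOD 412 nm/min); expressed as nmol/10^6 cells ± SE and relative to untreated controls.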

Rattus norvegicus [10] = species on record: Rattus norvegicus; test: GSH level related to controls in the presence of buthionine sulfoximine (BSO) (0.2 mM); type: functional; in short: as §2
Rattus norvegicus [11] = species on record: Rattus norvegicus; test: In vitro increased GSH content of rat hepatocytes when incubated with compound after 4 hr at 1.0 mM concentration.; type: functional, Hepatocyte; in short: as §3
Mus musculus [12] = species on record: Mus musculus; test: No of mice protected out of 12 against acetaminophen-induced Hepatotoxicity after 48 h; type: functional; in short: as §1
Mus musculus [13] = species on record: Mus musculus; test: Number of mice with necrosis was measured for compound along with acetaminophen and number of animals showing necrosis rating of 0 was reported.; type: functional
Mus musculus [14] = species on record: Mus musculus; test: Number of mice with necrosis was measured for compound along with acetaminophen and number of animals showing necrosis rating of 1+ was reported.; type: functional
Mus musculus [15] = species on record: Mus musculus; test: Number of mice with necrosis was measured for compound along with acetaminophen and number of animals showing necrosis rating of 2+ was reported.; type: functional
Mus musculus [16] = species on record: Mus musculus; test: Number of mice with necrosis was measured for compound along with acetaminophen and number of animals showing necrosis rating of 3+ was reported.; type: functional
Mus musculus [17] = species on record: Mus musculus; test: Number of mice with necrosis was measured for compound along with acetaminophen and number of animals showing necrosis rating of 4+ was reported.; type: functional
Mus musculus [18] = species on record: Mus musculus; test: Protection of mice against acetaminophen-induced Hepatotoxicity; type: functional
In short: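 Fasted male Swiss-Webster mice (19–31 g) were given acetaminophen 750 mg/kg ip, then prodrug 2.45 mmol/kg ip 30 min later. Outcomes were 48-h survival plus histology. Central-lobe liver sections came from animals found dead at 12/24/48 h or killed at 48 h. Sections were formalin-fixed and H&E-stained. Necrosis was rated blind using Mitchell's scale.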

Rattus norvegicus [19] = species on record: Rattus norvegicus; test: In vitro increased GSH content of rat hepatocytes when incubated with compound after 4 hr at 2.5 mM concentration.; type: functional, Hepatocyte; in short: as §3

O=C(O)[C@@H]1CSC(C(O)CO)N1 (some centres undefined)
No. of animals (Mus musculus [1]): 7 | No. of animals (Mus musculus [2]): 0 | No. of animals (Mus musculus [3]): 0 | No. of animals (Mus musculus [4]): 1 | No. of animals (Mus musculus [5]): 2 | No. of survivors (Mus musculus [6]): 3 | Survival (Mus musculus [7]): 30% | [GSH] (Rattus norvegicus [8]): 18.3 nmol/10^6 cells | GSH level (Rattus norvegicus [9]): 1.3 | GSH level (Rattus norvegicus [10]): 0.5 | [GSH] (Rattus norvegicus [11]): 46.1 nmol/10^6 cells

O=C(O)[C@@H]1CSC(C(O)C(O)C(O)CO)N1 (stereo in doubt; 1b)
No. of animals (Mus musculus [1]): 7 | No. of animals (Mus musculus [3]): 1 | No. of animals (Mus musculus [4]): 2 | No. of survivors (Mus musculus [6]): 4 | Survival (Mus musculus [7]): 40% | [GSH] (Rattus norvegicus [8]): 19.5 nmol/10^6 cells | GSH level (Rattus norvegicus [9]): 1.2 | [GSH] (Rattus norvegicus [11]): 42.9 nmol/10^6 cells

O=C(O)[C@@H]1CSC(C(O)C(O)C(O)CO)N1 (stereo in doubt; 1c)
No. of animals (Mus musculus [1]): 9 | No. of animals (Mus musculus [2]): 0 | No. of animals (Mus musculus [3]): 0 | No. of animals (Mus musculus [4]): 0 | No. of animals (Mus musculus [5]): 1 | No. of survivors (Mus musculus [6]): 3 | Survival (Mus musculus [7]): 30% | [GSH] (Rattus norvegicus [8]): 22.4 nmol/10^6 cells | GSH level (Rattus norvegicus [9]): 1.3 | GSH level (Rattus norvegicus [10]): 0.6 | [GSH] (Rattus norvegicus [11]): 45.9 nmol/10^6 cells

O=C(O)[C@@H]1CSC(C(O)C(O)C(O)CO)N1 (stereo in doubt; 1d)
No. of animals (Mus musculus [1]): 0 | No. of animals (Mus musculus [2]): 4 | No. of animals (Mus musculus [3]): 2 | No. of animals (Mus musculus [4]): 6 | No. of animals (Mus musculus [5]): 0 | No. of survivors (Mus musculus [12]): 12 | Survival (Mus musculus [7]): 100% | [GSH] (Rattus norvegicus [8]): 16.2 nmol/10^6 cells | GSH level (Rattus norvegicus [9]): 1.7 | GSH level (Rattus norvegicus [10]): 0.5 | [GSH] (Rattus norvegicus [11]): 61.2 nmol/10^6 cells

O=C(O)[C@@H]1CSC(C(O)C(O)C(O)CO)N1 (stereo in doubt; 1e)
No. of animals (Mus musculus [1]): 5 | No. of animals (Mus musculus [2]): 3 | No. of survivors (Mus musculus [6]): 6 | Survival (Mus musculus [7]): 60% | [GSH] (Rattus norvegicus [8]): 22.6 nmol/10^6 cells | GSH level (Rattus norvegicus [9]): 1.6 | GSH level (Rattus norvegicus [10]): 0.8 | [GSH] (Rattus norvegicus [11]): 58.3 nmol/10^6 cells

O=C(O)[C@@H]1CSC(C(O)C(O)C(O)C(O)CO)N1 (stereo in doubt; 1f)
No. of animals (Mus musculus [1]): 4 | No. of animals (Mus musculus [2]): 1 | No. of animals (Mus musculus [3]): 3 | No. of animals (Mus musculus [4]): 2 | No. of animals (Mus musculus [5]): 0 | No. of survivors (Mus musculus [6]): 6 | Survival (Mus musculus [7]): 60% | [GSH] (Rattus norvegicus [8]): 23.2 nmol/10^6 cells | GSH level (Rattus norvegicus [9]): 1.6 | GSH level (Rattus norvegicus [10]): 0.7 | [GSH] (Rattus norvegicus [11]): 58 nmol/10^6 cells

O=C(O)[C@@H]1CSC(C(O)C(O)C(O)C(O)CO)N1 (stereo in doubt; 1g)
No. of animals (Mus musculus [1]): 7 | No. of animals (Mus musculus [2]): 0 | No. of animals (Mus musculus [3]): 2 | No. of animals (Mus musculus [4]): 0 | No. of animals (Mus musculus [5]): 1 | No. of survivors (Mus musculus [6]): 3 | Survival (Mus musculus [7]): 30% | [GSH] (Rattus norvegicus [8]): 25.4 nmol/10^6 cells | GSH level (Rattus norvegicus [9]): 2.1 | [GSH] (Rattus norvegicus [11]): 75.2 nmol/10^6 cells

O=C(O)[C@@H]1CSC(C(O)C(O)C(O)C(O)CO)N1 (stereo in doubt; 1h)
No. of animals (Mus musculus [1]): 6 | No. of animals (Mus musculus [2]): 3 | No. of animals (Mus musculus [3]): 0 | No. of animals (Mus musculus [4]): 1 | No. of survivors (Mus musculus [6]): 4 | Survival (Mus musculus [7]): 40% | [GSH] (Rattus norvegicus [8]): 18.9 nmol/10^6 cells | GSH level (Rattus norvegicus [10]): 0.5 | [GSH] (Rattus norvegicus [11]): 57.8 nmol/10^6 cells

CC(=O)Nc1ccc(O)cc1 [ACETAMINOPHEN]
No. of animals (Mus musculus [1]): 11 | No. of animals (Mus musculus [2]): 0 | No. of animals (Mus musculus [3]): 0 | No. of animals (Mus musculus [4]): 1 | No. of animals (Mus musculus [5]): 0 | No. of survivors (Mus musculus [12]): 2 | Survival (Mus musculus [7]): 17%

CC(=O)N[C@@H](CS)C(=O)O [ACETYLCYSTEINE]
No. of animals (Mus musculus [13]): 13 | No. of animals (Mus musculus [14]): 3 | No. of animals (Mus musculus [15]): 0 | No. of animals (Mus musculus [16]): 1 | No. of animals (Mus musculus [17]): 1 | Survival (Mus musculus [18]): 17% | Survival (Mus musculus [7]): 94% | [GSH] (Rattus norvegicus [19]): 45.8 nM (10e6*cells)-1
